# RBBP9 inh – human RBBP9 hydrolase inhibition; O75884; recombinant RBBP9, FP-Rh probe fluorescence polarization; inhibition, % at 7.94 µM; 0.2% of 220,000 active; AID 1515;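 active = inhibition above the campaign mean of all tested compounds plus 3 SD, cut at about 14% in these data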;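 note: plate controls were DMSO wells with RBBP9 for no effect and wells lacking RBBP9 protein for full effect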
#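 Measured by: FP readout at 525/598 nm; material: recombinant human RBBP9; also added: Serine-hydrolase probe FP-Rh, 375 nM pre-mixing; medium: Tris buffer pH 8.0, NaCl, Pluronic; replication: one well per compound; doses: one concentration, 7.94 µM nominal, 0.794% DMSO; timing: preincubation 30 min plus labeling 45 min at 25 °C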
# PKD1 inh – inhibitors of human PKD1 kinase; PKD1 kinase fluorescence polarization assay; inhibition, % (test concentration not listed); 0.056% of 200,000 active; AID 797; in the data active = inhibition above about 50%
# Target sequence (Q15139 whole entry, looked up): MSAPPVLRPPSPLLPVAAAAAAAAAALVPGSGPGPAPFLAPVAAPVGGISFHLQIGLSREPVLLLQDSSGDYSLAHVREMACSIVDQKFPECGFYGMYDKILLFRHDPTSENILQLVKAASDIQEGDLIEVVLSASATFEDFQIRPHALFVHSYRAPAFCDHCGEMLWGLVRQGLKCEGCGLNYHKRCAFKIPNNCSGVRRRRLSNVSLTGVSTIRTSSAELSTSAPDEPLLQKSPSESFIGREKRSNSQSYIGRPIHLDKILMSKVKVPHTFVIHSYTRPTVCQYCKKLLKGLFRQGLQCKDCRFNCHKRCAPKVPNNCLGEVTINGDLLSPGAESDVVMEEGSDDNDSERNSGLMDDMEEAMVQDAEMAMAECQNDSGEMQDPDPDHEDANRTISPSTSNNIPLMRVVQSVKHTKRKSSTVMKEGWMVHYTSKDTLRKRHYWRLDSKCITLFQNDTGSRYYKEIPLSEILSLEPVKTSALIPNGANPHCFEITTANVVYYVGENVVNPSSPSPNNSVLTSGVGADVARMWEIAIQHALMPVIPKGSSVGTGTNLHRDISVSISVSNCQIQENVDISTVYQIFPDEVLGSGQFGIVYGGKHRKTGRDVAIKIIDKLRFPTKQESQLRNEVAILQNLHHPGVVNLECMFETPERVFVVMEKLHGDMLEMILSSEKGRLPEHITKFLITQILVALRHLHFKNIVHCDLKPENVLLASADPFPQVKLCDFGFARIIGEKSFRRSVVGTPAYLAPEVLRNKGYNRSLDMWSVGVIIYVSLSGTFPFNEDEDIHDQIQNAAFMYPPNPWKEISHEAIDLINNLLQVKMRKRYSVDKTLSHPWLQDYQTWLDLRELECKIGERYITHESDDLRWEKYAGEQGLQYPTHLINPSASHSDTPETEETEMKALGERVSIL
# p97 ATPase inh – inhibitors of human p97 ATPase | recombinant p97 ATPase, Kinase-Glo ATP luminescence, 3 h | inhibition, % at 8 µM | 0.42% of 220,000 active | AID 1481; in the data active = inhibition above about 15%;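 note: 0% = DMSO vehicle and 100% = wells lacking enzyme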
# Wee1 stabilizer – blocks degradation of human Wee1 kinase | HeLa Luc-Wee1K328M stability, luciferase luminescence; 100% = proteasome inhibitor MG132 effect | 1.2% of 220,000 active | AID 1321 | P30291 | reporter increase, % at 5 µM;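 active = activation above the mean of all tested compounds plus 3 SD, set per screening run, cut at about 8.8% in these data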;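 note: cells exposed to compound for 20 h before luminescence read; 0% = DMSO alone and 100% = MG132 at 30 µM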
# Arbovirus anti – blocks arbovirus infection; arbovirus infection cell-based antiviral screen; 0.37% of 200,000 active; inhibition, % at 10 µM; AID 1251; in the data active = inhibition above about 30%
# DTT redox prof – compounds producing H2O2 with reducing agent – biochemical, NIH compound library profiling, artefact control for MLSCN library redox annotation, primary screen. DTT-dependent redox cycling H2O2, phenol red/HRP absorbance; 100% = 100 µM peroxide control, 0% = buffer. activation, % at 10 µM. 0.03% of 200,000 active. AID 878;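 active = activation of at least 50% relative to the plate's high and low controls in the primary single-dose screen; inactive = activation below 50%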;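 note: compound incubated with DTT at 0.8 mM final as the reducing agent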
# An asterisk follows results filed as active; . = no result shown; ! = not confirmed by another sample. Only some compounds are listed: those with a hit (about 2.2% of all), similar ones and a draw of the others.
SMILES,RBBP9 inh,PKD1 inh,p97 ATPase inh,Wee1 stabilizer,Arbovirus anti,DTT redox prof
Nc1ccc(N2CCCCC2)cc1N1CCCCC1,-0.3,14.9,0.1,-5.2,-14.9,0.8
CC1C/C(=N\NC(=O)c2ccc(NS(=O)(=O)c3ccc(Br)cc3)cc2)CC(C)(C)C1 (stereo unspecified),-6.4,7.6,3.7,2.0,0.9,-0.2
N=C(N)SCc1nc2ccccc2c(=O)n1-c1ccccc1,-1.3,15.4,-7.5,6.1,30.3*!,1.2
COc1ccc(C(C2C(=O)CC(C)(C)CC2=O)C2C(=O)CC(C)(C)CC2=O)cc1,-10.1,.,3.9,-2.2,.,.
CC(NC(=O)C1CCN(S(=O)(=O)N2CCC3(CC2)OCCO3)CC1)c1ccccc1 (stereo unspecified),-12.6,2.2,-5.6,10.7*,-0.9,-0.6
O=C(Nc1scc(-c2ccc(F)cc2)c1C(=O)O)c1ccco1,-4.5,1.4,5.9,0.8,35.0*,-0.4
COc1ccc(Br)cc1CNC(=O)CCN1C(=O)COc2ccccc21,-10.2,-7.3,-3.6,10.6*,2.3,0.6
CCCn1c(NCc2cc(C)ccc2O)nc2ccccc21,-6.3,-5.9,-0.8,1.2,35.9*,-0.2
Cc1ccc(S(=O)(=O)N2CCN(Cc3cc(C(C)C)ccc3O)CC2)cc1,-9.1,-2.7,-5.7,0.5,30.4*,0.3
COc1ccc(/C=C/C(=O)Oc2ccc(/C=N\NC(=O)c3ccc(F)cc3)cc2)cc1,-7.3,-14.1,-2.9,1.5,-4.3,0.4
CC(/C=C(\NC(=O)c1ccccc1)C(=O)N=Nc1c(O)[nH]c2ccc(C)cc12)=C\c1ccccc1,-3.5,3.2,4.4,0.4,-20.4,0.1
O=c1c2cc(N3CCOCC3)ccc2[nH]c(=S)n1Cc1ccccc1Cl,0.0,5.1,3.4,1.8,-6.2,0.1
COc1ccc(/C=C2\CCCC3C2=NN(C(=O)CSc2n[nH]c(N)n2)C3c2ccc(OC)cc2)cc1 (stereo unspecified),-5.0,3.0,14.7*,2.1,-3.6,-0.1
CC(=O)Nc1c(O)c2ccccc2[nH]c1=O,1.6,-0.2,2.4,-0.8,10.1,-0.1
CC(NC(=O)C1CCN(S(=O)(=O)N2CCCCCC2)CC1)c1ccccc1 (stereo unspecified),-2.5,-7.8,-1.1,1.8,-0.9,1.1
COc1ccc(N=C2S/C(=C\c3ccc(OCC(=O)O)cc3)C(=O)N2CCc2c[nH]c3ccccc23)cc1,-16.4,-1.1,-1.8,2.3,46.4*,-2.0
CCOc1ccc(NC(=O)CSc2nnc(N)s2)c([N+](=O)[O-])c1,-8.7,-9.0,1.2,9.8*,-3.1,2.5
Cc1noc(C(=O)Nc2sc3c(c2C#N)CCC3)c1Cl,-3.6,4.9,-6.6,0.7,31.6*,-1.1
COc1ccc(N2CC(C)Cn3c2nc2c3c(=O)[nH]c(=O)n2C)cc1 (stereo unspecified),-3.7,3.6,-1.0,-4.2,4.7,0.3
Cc1nnc(NC(=O)c2ccc3c(c2)OCO3)s1,-5.8,-3.4,3.3,10.6*,-1.3,-0.6
Cc1onc(-c2ccccc2)c1-c1csc(N/N=C/c2ccccc2Cl)n1,-13.5,.,-3.6,0.5,.,.
Cc1cc2nc(C)n(CCCNC(=O)Nc3ccc(F)cc3)c2cc1C,-6.3,0.4,-6.3,1.3,0.8,0.1
Cc1nn(-c2ccccc2)c(C)c1CN,-5.9,-1.0,-5.2,-2.6,-0.4,-1.1
Cn1ncc2c(NNC(=O)c3ccccc3Cl)ncnc21,-5.6,-4.0,4.2,9.3*,-10.2,1.2
CCOc1ccc(C(=O)CSCCC(=O)O)cc1,6.0,3.6,3.0,2.3,5.7,-0.1
SMILES,RBBP9 inh,PKD1 inh,p97 ATPase inh,Wee1 stabilizer,Arbovirus anti,DTT redox prof
COc1ccc(-c2csc(Nc3ccc(S(=O)(=O)Nc4cc(C)on4)cc3)n2)cc1,-8.8,-2.5,-4.7,-3.6,30.1*,-1.6
COc1ccc(CCN2CC(C(=O)NC3CCCCC3)CC2=O)cc1OC (stereo unspecified),-4.5,1.0,0.8,0.8,-2.0,-0.7
Cc1ccnn1CC(=O)N/N=C/c1ccco1,-4.4,-11.6,4.8,2.3,0.9,1.7
Cc1ccc2nc(-c3ccc(NC(=O)CN4CCN(C(=O)c5ccco5)CC4)cc3)sc2c1,-10.7,5.8,-3.5,10.9*,0.7,-4.2
CCOC(=O)Cc1c(C)nc2c(-c3ccc(Cl)cc3)c[nH]n2c1=O,-6.9,-5.0,-5.4,9.8*,-30.5,-1.1
CCOCC(=O)Nc1cc(C)on1,-4.4,12.1,0.2,2.1,5.3,-0.2
COc1cc2ccccc2cc1C(=O)NC(=S)Nc1cc(C(=O)O)ccc1C,-14.7,-6.5,-5.9,-2.4,42.4*,-0.8
O=C(CSc1nnnn1C1CCCCC1)NCc1cccs1,-5.3,-3.4,0.6,10.7*,-5.3,-0.4
Cn1ccnc1C(=O)c1cc(SCC(=O)N2CCOCC2)nc2ccccc12,1.0,-9.6,1.7,1.2,7.2,0.3
CCCn1ncc(CN2CCC(N3CCC(C(=O)N4CCOCC4)CC3)CC2)c1C,3.7,3.5,-0.1,1.1,3.0,-2.4
CN1CCN(C(=O)c2ccc(CSc3nc4ccncc4n3Cc3ccc(F)cc3)cc2)CC1,-1.1,-15.7,15.5*,0.1,-5.7,0.5
Cn1cc(C(N)=O)c2ccccc21,-2.6,-3.2,0.0,2.0,1.3,-1.1
CC1=CC(c2ccccc2)n2nc(N3C(=O)c4ccccc4C3=O)nc2N1 (stereo unspecified),-4.0,-5.8,8.6,0.1,2.5,1.2
Cc1nc(NC(=O)/C=C/c2ccco2)sc1C,-5.0,-11.3,-2.1,8.9*,-13.6,-0.7
COc1cccc(OCC(O)CN2CCC(C)CC2)c1 (stereo unspecified),-8.1,2.1,2.7,-0.6,2.5,18.3
COC(=O)c1sccc1NC(=O)CSc1ccccc1NS(=O)(=O)c1ccc(Br)cc1,-7.8,1.6,0.4,-3.1,31.7*,2.6
CN(CC(O)COCc1ccccc1F)C1CCCCC1 (stereo unspecified),6.9,.,2.1,-2.6,.,.
CN(C)/C=C/C(=O)c1ccc(Cl)cc1,-8.4,-8.5,0.9,10.8*,-0.2,-0.6
Cc1onc(-c2ccc(Cl)cc2Cl)c1-c1csc(N/N=C/c2ccccc2Cl)n1,-11.6,.,-4.5,9.7*,.,.
O=C(Nc1sc2c(c1C(=O)O)CCC2)c1cccs1,2.1,1.2,4.3,1.4,55.2*,2.2
CCCNC(=O)c1nnsc1Sc1ccc(Cl)cc1,-5.8,-6.1,0.1,-1.0,12.9,0.2
O=c1c2ccc(Cl)cc2[nH]c(=S)n1CCCN1CCOCC1,-10.9,-0.9,-2.0,6.2,2.3,-0.5
COc1ccc(N(C(=O)c2ccncc2)S(=O)(=O)c2cccs2)cc1,1.5,.,-5.8,9.1*,.,.
O=C(COc1ccc([N+](=O)[O-])cc1)Nc1ccc(C(=O)NCc2cccnc2)cc1,-11.8,-3.9,3.5,2.3,9.4,2.9
CCCC(=O)Nc1ccc(NC(=O)c2ccccc2)nc1,-1.9,.,2.6,10.3*,.,.
COc1cc2c(cc1OC)C(C)N(S(=O)(=O)c1cn(C)cn1)CC2 (stereo unspecified),-8.2,.,5.2,9.4*,.,.
Cn1cccc1/C=N/NC(=O)CNc1ccc2ccccc2c1,-3.3,.,-0.1,-1.8,.,.
COc1ccc(NC(=O)C2CCCN2C(=O)Oc2ccccc2)cc1 (stereo unspecified),1.8,1.5,3.3,5.3,5.4,-0.3
